Screens from PubChem.
Only some compounds are listed: those with a hit (about 1% of all), similar ones and a draw of the others.
VIM-2 inh = inhibitors of Pseudomonas aeruginosa VIM-2 metallo-beta-lactamase | AID 1527 | purified VIM-2, nitrocefin hydrolysis, epi-absorbance fluorescence | 290,000 tested, 0.89% active | inhibition, % at 5.6 µM;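 active = inhibition above the mean of all tested compounds plus 3 SD, cutoff set per screening run, cut at about 7.5% in these data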;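 note: red hydrolysis product quenches plate fluorescence so inhibitors raise well fluorescence; 0% = enzyme with DMSO and 100% = DMSO without enzyme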
IMP-1 inh = blocks Pseudomonas aeruginosa IMP-1 metallo-beta-lactamase; purified IMP-1, nitrocefin hydrolysis, epi-absorbance fluorescence; inhibition, % at 5.6 µM; 290,000 tested, 0.45% active; AID 1556;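 active = inhibition above the mean plus 3 SD of all compounds in the same screening run, cut at about 4.5% in these data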;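 note: 0% = IMP-1 with DMSO and 100% = DMSO wells lacking enzyme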
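System – purified recombinant IMP-1 beta-lactamase · Input – IMP-1 dispensed at 0.2 nM · Timing – 15 min preincubation plus 25 min reaction at 25 °C · Signal – Epi-absorbance fluorescence, 480 nm excitation, 530 nm emission · Measure – percent IMP-1 inhibition derived from blank-referenced optical density · Controls – Enzyme-plus-DMSO low control, enzyme-free DMSO high control · Replication – singlicate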
PvdQ inh = P. aeruginosa PvdQ acylase inhibition. purified PvdQ acylase, fluorescence plate reader. inhibition, % at 10 µM. 340,000 tested, 0.063% active; in the data active = inhibition above about 30%, passing the limit was not always enough;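 note: 0% = vehicle neutral wells and 100% = reference inhibitor wells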
RAD54 inh = blocks human RAD54 Holliday junction branch migration; 360,000 tested, 0.14% active; AID 602329; inhibition, % at 10.4 µM; FAM/BHQ fluorescence; Q92698;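 active = mean normalized replicate activity at least 40 and at least half of replicates scoring 40 or more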;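 note: 0% = median of neutral control wells and 100% = median of positive control wells; inhibitors cause a drop in the FAM fluorescence signal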
Target sequence (Q92698 whole entry, looked up): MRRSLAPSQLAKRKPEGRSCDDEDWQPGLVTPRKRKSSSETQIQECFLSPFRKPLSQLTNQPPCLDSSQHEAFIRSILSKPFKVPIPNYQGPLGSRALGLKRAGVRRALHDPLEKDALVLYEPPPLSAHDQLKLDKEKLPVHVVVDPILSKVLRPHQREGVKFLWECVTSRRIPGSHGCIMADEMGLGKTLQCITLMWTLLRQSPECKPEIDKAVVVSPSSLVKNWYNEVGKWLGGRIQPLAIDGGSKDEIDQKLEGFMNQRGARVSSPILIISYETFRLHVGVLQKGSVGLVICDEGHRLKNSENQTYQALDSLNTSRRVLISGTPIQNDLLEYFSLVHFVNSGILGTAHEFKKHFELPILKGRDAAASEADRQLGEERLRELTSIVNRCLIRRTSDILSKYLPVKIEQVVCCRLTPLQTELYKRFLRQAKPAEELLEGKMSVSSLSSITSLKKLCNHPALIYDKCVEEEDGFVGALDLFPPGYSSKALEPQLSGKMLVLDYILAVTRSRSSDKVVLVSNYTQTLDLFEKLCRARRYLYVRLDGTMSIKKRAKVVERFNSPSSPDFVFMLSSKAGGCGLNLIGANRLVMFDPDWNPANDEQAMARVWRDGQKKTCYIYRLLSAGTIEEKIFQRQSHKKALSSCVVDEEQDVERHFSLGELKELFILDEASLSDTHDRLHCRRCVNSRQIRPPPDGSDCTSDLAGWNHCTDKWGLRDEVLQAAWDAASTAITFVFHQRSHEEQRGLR
FID counter = displaces DNA intercalator in HCV helicase counter-screen. DNA fluorescent intercalator displacement, fluorescence. inhibition, % at 7.9 µM. 290,000 tested, 0.17% active. AID 1845; in the data active = inhibition above about 37%;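 note: 0% = vehicle and 100% = reference compound; higher means more ethidium bromide displaced from hairpin DNA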
* marks the source's active call; other numbers are inactive results; / = no result given.

SMILES	VIM-2 inh	IMP-1 inh	PvdQ inh	RAD54 inh	FID counter
CN(C)CC#Cc1ccc([C@H]2[C@H]3CN(C(=O)C4CCCC4)CCCCN3[C@H]2CO)cc1	/	/	/	-5	/
COc1ccc(OC)c2c1C(=O)C(Cl)=C(Cl)C2=O	8.3*	-2	5	4	2
COc1ccccc1/C=C1\SC(=S)N(C(C(=O)O)c2ccccc2)C1=O (stereo not given)	9.4*	-1	8	/	-17
Cc1ccc(/C=C2\SC(=S)N(c3cccnc3)C2=O)o1	1	5.9*	0	/	-10
Cc1noc(C)c1NC(=O)N(C)C[C@@H]1Oc2ccc(NS(=O)(=O)c3cn(C)cn3)cc2C(=O)N([C@H](C)CO)C[C@@H]1C	/	/	/	9	/
O=C(CCN1C(=O)C2C3C=CC(C4CC34)C2C1=O)Nc1ccc(Cl)cc1O (stereo not given)	-3	13*	-12	9	-6
Cc1csc(NC(=O)CSc2nc3ccccc3s2)n1	-1	4.6*	5	-2	-9
CN(C)CCc1cc2c(c3c1ccc1ccccc13)OCO2	6	-3	12	95*	43*
CCN1CCN(Cc2c(O)ccc3c2O/C(=C\c2ccc(C)cc2)C3=O)CC1	8.8*	2	-6	/	20
OC1=C(O)c2nc3cc(F)ccc3nc21	8.2*	-3	0	-10	38*
O=C(CN1CCC(n2cnc3cc(F)ccc32)CC1)Nc1ccccc1Br	9.8*	-2	7	/	-27
c1ccc(N2CCN(c3ncnc4c3oc3ccccc34)CC2)cc1	-1	-1	-13	3	-7
CCOC(=O)C1=C(C)Nc2nc3ccccc3n2C1c1ccc(O)cc1 (stereo not given)	-4	29*	-6	-5	14
C[C@H]1CCCCO[C@@H](CN(C)Cc2ccncc2)[C@@H](C)CN([C@@H](C)CO)C(=O)c2cc(N(C)C)ccc2O1	/	/	/	-8	/
Cc1ccc(NC(=O)CSc2nc3ccccc3c(=O)n2CCCC(=O)N2CCCC2)cc1	1	10*	-11	0	0
CCOC(=O)c1cc(C)sc1/N=C/C1C(=O)CC(C)(C)CC1=O	-6	-3	11	-7	-7
COc1ccc(S(=O)(=O)N[C@@H]2CC[C@@H](CC(=O)N3CCN(c4ccccc4)CC3)O[C@@H]2CO)cc1	/	/	/	4	/
COc1cc(C(C(=O)NC2CCCCC2)N(Cc2cccs2)C(=O)Cc2c[nH]c3ccccc23)cc(OC)c1OC (stereo not given)	-3	-1	-9	3	-16
CC1(C)Cc2c(C#N)c(N)sc(=S)c2CS1	1	6.4*	-12	-15	4
CCc1nnc(NC(=O)CSc2nnc(-c3cc4ccccc4cc3O)n2CC)s1	0	-2	-7	-5	-34
CC(C)CC(=O)NC(=S)Nc1ccccc1C(=O)Nc1ccccc1	-5	12*	-5	/	-4
CCN(CC)CCCNC(=O)c1cc(Cl)c(NC(=O)C2=C(C)OCCS2)cc1OC	11*	-2	-14	9	4
O=C(NCC1CCCO1)c1sc(=S)n2c1[nH]c(=O)c1ccc(C(=O)N3CCCCC3)cc12 (stereo not given)	6	-3	17	7	17
CN1C(=O)c2cccc3c(N(C)C)ccc(c23)C1=O	9.8*	1	3	-50	-2
CCN(CC)S(=O)(=O)c1cccc(C(=O)N/N=C2\CCCC(=O)C2)c1	4	5.8*	4	/	-17
SMILES	VIM-2 inh	IMP-1 inh	PvdQ inh	RAD54 inh	FID counter
O=C(OCc1ccc(F)cc1)c1cc2ccccc2cc1O	-1	-1	-18	4	-10
COc1ccccc1C(=O)Nc1c(C(=O)N(CCN(C)C)Cc2ccco2)oc2ccccc12	7	-3	-7	3	37*
CCOc1ccc(N2CSC(=S)N(c3ccc(OCC)cc3)C2)cc1	-2	4.7*	-12	-12	-8
C[C@@H]1CN([C@H](C)CO)S(=O)(=O)c2ccc(C#C[C@@H](C)O)cc2O[C@H]1CN(C)C(=O)c1ccccc1	/	/	/	-8	/
COc1ccc(CN(C)C(=O)c2cc(S(=O)(=O)Nc3ccccc3F)ccc2C)c(OC)c1	1	4.8*	5	-1	-44
CCCC#Cc1cnc2c(c1)C(=O)N([C@H](C)CO)C[C@@H](C)[C@@H](CN(C)S(=O)(=O)c1cn(C)cn1)O2	/	/	/	-1	/
Cc1cc(C2C(=O)CC(=O)CC2c2ccccc2)on1 (stereo not given)	3	7.7*	-15	-5	-24
CC(O)CN=c1cc(-c2ccccc2)oc2ccc(Cl)cc12 (stereo not given)	2	-1	1	67*	0
CO[C@@H]1CN(C)C(=O)c2cc(NC(C)=O)ccc2OC[C@H](C)N(Cc2cccnc2)C[C@@H]1C	/	/	/	-2	/
COc1cc(/C=C2\SC(=S)N(C(C(=O)O)c3ccccc3)C2=O)ccc1O (stereo not given)	7	-5	1	-184	-15
C#CCOCCOCCOCCNc1nc(N2CCN(C(=O)C(Cc3cc4ccccc4[nH]3)n3cc(C(N)Cc4ccc(O)cc4)nn3)CC2)nc(N2CCN(C(=O)C(Cc3cc4ccccc4[nH]3)n3cc(C(N)Cc4ccc(O)cc4)nn3)CC2)n1 (stereo not given)	-2	-3	/	/	52*
O=C(O)/C(=C\c1ccc(F)cc1)c1ccc(-c2ccccc2)cc1	0	0	-9	/	-12
OCCN1CCN(c2nc(-c3ccccc3)nc3c2oc2ccccc23)CC1	4	-1	4	35	43*
O=C(COc1cc2oc(=O)c3c(c2cc1Cl)CCC3)Nc1ccccn1	6	-1	-2	-4	-19
COc1ccc(C2=NC(=O)NC2c2ccc(OC)cc2)cc1 (stereo not given)	1	-1	-13	/	-10
CCCCN(CC)CCNC(=O)C1CCN(S(=O)(=O)c2cccc3nsnc23)CC1	-1	-3	-13	7	9
C[C@@H]1CCCCO[C@@H](CN(C)CC2CC2)[C@H](C)CN([C@H](C)CO)C(=O)c2cc(NS(C)(=O)=O)ccc2O1	/	/	/	5	/
CCCNS(=O)(=O)c1ccc(OC)c(Cl)c1Cl	-3	-3	39*	2	-4
O=C(COc1cc2oc(=O)c3c(c2cc1Cl)CCC3)Nc1cccnc1	-1	-4	-10	-2	-8
COC1=C(Nc2ccccc2)C(=O)c2ccccc2C1=O	10*	3	-20	/	9
CC=Cc1ccc2n(c1=O)C[C@H]1[C@H](CO)[C@@H](C(=O)NCC3CC3)[C@@H]2N1C(=O)C1CC1 (mixture of isomers)	/	/	/	4	/
COc1ccc(-c2cc3c(=O)n(CC(=O)NCCCc4ccccc4)ncn3n2)cc1	0	15*	-6	1	-15
O=C(C[C@H]1CC[C@@H]2[C@H](COC[C@@H](O)CN2S(=O)(=O)c2cccc(F)c2)O1)Nc1ccccc1	/	/	/	-9	/
